Measured values: ChEMBL document CHEMBL3232922, “Discovery and SAR of 6-alkyl-2,4-diaminopyrimidines as histamine H₄ receptor antagonists” (J Med Chem, 2014)
The source made the active and inactive calls. No cut-off for these calls is given here.

Key:
Histamine H4 receptor [1] = target: T1, Histamine H4 receptor (Homo sapiens, UniProt Q9H3N8); assay: Displacement of [3H]histamine from human recombinant histamine H4 receptor expressed in SK-N-MC cells after 45 mins by competition binding analysis; assay type: cell-based
T1 sequence (Q9H3N8 whole entry): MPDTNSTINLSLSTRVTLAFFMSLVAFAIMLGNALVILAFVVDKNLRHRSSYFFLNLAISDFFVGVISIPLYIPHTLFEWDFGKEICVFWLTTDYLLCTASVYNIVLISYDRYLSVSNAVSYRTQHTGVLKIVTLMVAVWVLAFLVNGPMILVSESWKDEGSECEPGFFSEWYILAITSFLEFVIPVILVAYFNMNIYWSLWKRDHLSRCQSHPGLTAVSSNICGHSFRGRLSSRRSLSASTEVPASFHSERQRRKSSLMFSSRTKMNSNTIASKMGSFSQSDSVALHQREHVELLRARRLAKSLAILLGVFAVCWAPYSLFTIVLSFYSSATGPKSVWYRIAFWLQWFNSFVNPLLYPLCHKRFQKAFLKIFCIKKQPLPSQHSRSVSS

Histamine H4 receptor [2] = target: T1, Histamine H4 receptor; assay: Agonist activity at human H4 receptor; conditions: read-out: EC50
Histamine H4 receptor [3] = target: T1, Histamine H4 receptor; assay: Antagonist activity at human histamine H4 receptor expressed in SK-N-MC cells assessed as reduction of histamine-induced inhibition of cAMP-mediated beta-galactosidase reporter gene activity treated 10 mins prior to histamine challenge by microplate reader analysis; assay type: functional, cell-based; conditions: read-out: pA2 (converted)
Histamine H4 receptor [4] = target: T2, Histamine H4 receptor (Mus musculus, UniProt Q91ZY2); assay: Displacement of [3H]histamine from mouse histamine H4 receptor expressed in SK-N-MC cells after 45 mins by competition binding analysis; assay type: cell-based
T2 sequence (Q91ZY2 whole entry): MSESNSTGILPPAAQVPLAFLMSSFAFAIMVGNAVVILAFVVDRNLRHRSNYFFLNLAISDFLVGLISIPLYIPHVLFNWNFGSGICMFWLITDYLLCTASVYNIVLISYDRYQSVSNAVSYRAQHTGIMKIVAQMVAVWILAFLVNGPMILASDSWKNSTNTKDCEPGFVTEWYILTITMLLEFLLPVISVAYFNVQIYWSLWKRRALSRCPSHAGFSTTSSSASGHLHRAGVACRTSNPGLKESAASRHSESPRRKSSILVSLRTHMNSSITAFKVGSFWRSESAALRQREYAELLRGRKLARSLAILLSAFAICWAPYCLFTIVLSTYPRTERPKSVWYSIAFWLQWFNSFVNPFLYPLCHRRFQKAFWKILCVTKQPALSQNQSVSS
Outline: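 Transfected cells expressing the H4 receptor, competition against [3H]histamine. Ki is the geometric mean of at least three independent determinations (each in triplicate), calculated by the Cheng–Prusoff equation.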

Histamine H4 receptor [5] = target: T2, Histamine H4 receptor; assay: Antagonist activity at mouse histamine H4 receptor expressed in SK-N-MC cells assessed as reduction of histamine-induced inhibition of cAMP-mediated beta-galactosidase reporter gene activity treated 10 mins prior to histamine challenge by microplate reader analysis; assay type: functional, cell-based; conditions: read-out: pA2 (converted)
Histamine H3 receptor = Histamine H3 receptor (Homo sapiens, UniProt Q9Y5N1); assay: Displacement of [3H]N-alpha-methylhistamine from human recombinant histamine H3 receptor expressed in SK-N-MC cells after 45 mins by competition binding analysis; assay type: cell-based
Histamine H3 receptor, sequence (Q9Y5N1 whole entry): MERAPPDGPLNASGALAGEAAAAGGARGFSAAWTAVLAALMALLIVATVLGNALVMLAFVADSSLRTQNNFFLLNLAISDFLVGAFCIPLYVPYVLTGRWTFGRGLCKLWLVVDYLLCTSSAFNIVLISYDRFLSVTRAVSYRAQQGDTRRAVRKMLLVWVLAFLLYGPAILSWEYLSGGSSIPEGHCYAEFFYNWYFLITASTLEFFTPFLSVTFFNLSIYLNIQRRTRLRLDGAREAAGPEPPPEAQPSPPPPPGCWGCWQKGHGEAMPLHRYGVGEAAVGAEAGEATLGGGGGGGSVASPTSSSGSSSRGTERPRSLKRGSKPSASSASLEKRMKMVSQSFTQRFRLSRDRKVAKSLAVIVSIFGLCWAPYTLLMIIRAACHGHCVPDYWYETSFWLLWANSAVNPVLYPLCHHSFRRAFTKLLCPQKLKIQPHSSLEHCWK

[6] = Half life in human microsomes; assay type: ADME, Microsome
[7] = Half life in rat microsomes; assay type: ADME, Microsome
[8] = target: Voltage-gated inwardly rectifying potassium channel KCNH2 (Homo sapiens, UniProt Q12809); assay: Inhibition of human ERG channel transfected in HEK293 cells assessed as reduction in delayed rectifier current by patch clamp assay; assay type: cell-based
Voltage-gated inwardly rectifying potassium channel KCNH2, sequence (Q12809 whole entry): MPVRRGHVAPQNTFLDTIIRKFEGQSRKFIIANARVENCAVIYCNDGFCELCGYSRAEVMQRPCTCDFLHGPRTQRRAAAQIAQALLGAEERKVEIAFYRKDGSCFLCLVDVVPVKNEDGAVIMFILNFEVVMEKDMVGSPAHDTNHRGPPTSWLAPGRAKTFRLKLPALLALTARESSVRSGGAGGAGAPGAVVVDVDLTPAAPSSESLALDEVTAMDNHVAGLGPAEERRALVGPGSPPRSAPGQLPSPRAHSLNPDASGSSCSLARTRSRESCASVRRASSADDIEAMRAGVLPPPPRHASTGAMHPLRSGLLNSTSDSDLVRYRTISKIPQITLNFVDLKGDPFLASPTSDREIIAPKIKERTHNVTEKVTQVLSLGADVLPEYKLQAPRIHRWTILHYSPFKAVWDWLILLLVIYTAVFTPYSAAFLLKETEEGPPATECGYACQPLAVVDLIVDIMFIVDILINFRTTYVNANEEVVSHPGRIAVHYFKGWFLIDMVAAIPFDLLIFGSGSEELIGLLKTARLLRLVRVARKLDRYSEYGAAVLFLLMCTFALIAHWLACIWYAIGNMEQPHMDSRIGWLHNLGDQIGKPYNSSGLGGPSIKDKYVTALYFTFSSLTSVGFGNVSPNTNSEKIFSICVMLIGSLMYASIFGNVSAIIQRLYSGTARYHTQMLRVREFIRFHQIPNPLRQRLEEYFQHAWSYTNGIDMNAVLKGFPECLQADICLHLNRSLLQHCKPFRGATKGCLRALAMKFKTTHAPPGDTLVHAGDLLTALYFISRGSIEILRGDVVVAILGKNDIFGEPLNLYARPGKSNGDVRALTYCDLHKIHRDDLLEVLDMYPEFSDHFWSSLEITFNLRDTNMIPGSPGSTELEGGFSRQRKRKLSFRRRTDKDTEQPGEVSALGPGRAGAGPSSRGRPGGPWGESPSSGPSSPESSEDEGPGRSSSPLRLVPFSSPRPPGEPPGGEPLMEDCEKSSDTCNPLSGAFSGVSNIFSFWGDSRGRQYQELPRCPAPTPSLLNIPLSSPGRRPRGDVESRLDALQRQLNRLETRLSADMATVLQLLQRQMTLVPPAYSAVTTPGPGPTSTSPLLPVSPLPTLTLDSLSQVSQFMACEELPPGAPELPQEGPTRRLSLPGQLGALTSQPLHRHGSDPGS
Outline: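 The delayed rectifier current (IKr) was recorded in hERG-transfected HEK293 cells with the compound at 3 μM.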

[9] = Permeability from apical to basolateral side in human Caco cells; assay type: ADME, cell-based; conditions: Caco-2, read-out: permeability
[10] = Permeability from basolateral to apical side in human Caco cells; assay type: ADME, cell-based; conditions: Caco-2, read-out: permeability
[11] = Fraction unbound in human plasma; assay type: ADME, cell-free
[12] = Half life in rat at 2 mg/kg, iv; assay type: ADME, organism-based; set-up: dose 2 mg/kg, route intravenous; conditions: in vivo
[13] = AUC in rat at 2 mg/kg, iv; assay type: ADME, organism-based; set-up: dose 2 mg/kg, route intravenous; conditions: plasma
[14] = Clearance in rat at 2 mg/kg, iv; assay type: ADME, organism-based; set-up: dose 2 mg/kg, route intravenous; conditions: in vivo
[15] = Volume of distribution at steady state in rat at 2 mg/kg, iv; assay type: ADME, organism-based; set-up: dose 2 mg/kg, route intravenous; conditions: in vivo, read-out: Vdss
[16] = Oral bioavailability in rat at 10 mg/kg; assay type: ADME, organism-based; conditions: in vivo
[17] = Half life in rat at 10 mg/kg, po; assay type: ADME, organism-based; set-up: dose 10 mg/kg, route oral; conditions: in vivo
[18] = Cmax in rat at 10 mg/kg, po; assay type: ADME, organism-based; set-up: dose 10 mg/kg, route oral; conditions: in vivo
Mus musculus = assay: Antiinflammatory activity in po dosed Balb/c mouse assessed as inhibition of LPS-induced TNF-alpha release at plasma concentration of 62.5 nM administered 30 mins prior to LPS challenge measured after 2 hrs by ELISA; assay type: functional, organism-based
[19] = AUC in Balb/c mouse at 20 mg/kg, po; assay type: ADME, organism-based; set-up: dose 20 mg/kg, route oral; conditions: plasma
[20] = AUC in Sprague-Dawley rat at 2 mg/kg, iv; assay type: ADME, organism-based; set-up: dose 2 mg/kg, route intravenous; conditions: plasma
[21] = AUC in Sprague-Dawley rat at 10 mg/kg, po; assay type: ADME, organism-based; set-up: dose 10 mg/kg, route oral; conditions: plasma
Canis familiaris = assay: AUC in beagle dog at 2 mg/kg, iv; assay type: ADME, organism-based, Canis lupus familiaris, Plasma; set-up: dose 2 mg/kg, route intravenous; conditions: in vivo
[22] = AUC in beagle dog at 10 mg/kg, po; assay type: ADME, organism-based, Canis lupus familiaris; set-up: dose 10 mg/kg, route oral; conditions: plasma
Rattus norvegicus [23] = assay: Clearance in Sprague-Dawley rat at 2 mg/kg, iv; assay type: ADME, organism-based; set-up: dose 2 mg/kg, route intravenous; conditions: in vivo
Rattus norvegicus [24] = assay: Volume of distribution at steady state in Sprague-Dawley rat at 2 mg/kg, iv; assay type: ADME, organism-based; set-up: dose 2 mg/kg, route intravenous; conditions: in vivo
[25] = Volume of distribution at steady state in beagle dog at 2 mg/kg, iv; assay type: ADME, organism-based, Canis lupus familiaris; set-up: dose 2 mg/kg, route intravenous; conditions: in vivo, read-out: Vdss
[26] = Half life in Balb/c mouse at 20 mg/kg, po; assay type: ADME, organism-based; set-up: dose 20 mg/kg, route oral; conditions: in vivo
Rattus norvegicus [27] = assay: Half life in Sprague-Dawley rat at 2 mg/kg, iv; assay type: ADME, organism-based; set-up: dose 2 mg/kg, route intravenous; conditions: in vivo
[28] = Half life in Sprague-Dawley rat at 10 mg/kg, po; assay type: ADME, organism-based; set-up: dose 10 mg/kg, route oral; conditions: in vivo
[29] = Half life in beagle dog at 2 mg/kg, iv; assay type: ADME, organism-based, Canis lupus familiaris; set-up: dose 2 mg/kg, route intravenous; conditions: in vivo
[30] = Half life in beagle dog at 10 mg/kg, po; assay type: ADME, organism-based, Canis lupus familiaris; set-up: dose 10 mg/kg, route oral; conditions: in vivo
[31] = Oral bioavailability in Sprague-Dawley rat at 10 mg/kg; assay type: ADME, organism-based; conditions: in vivo
[32] = Oral bioavailability in beagle dog at 10 mg/kg; assay type: ADME, organism-based, Canis lupus familiaris; conditions: in vivo
[33] = Tmax in Balb/c mouse at 20 mg/kg, po; assay type: ADME, organism-based; set-up: dose 20 mg/kg, route oral; conditions: in vivo
[34] = Tmax in Sprague-Dawley rat at 10 mg/kg, po; assay type: ADME, organism-based; set-up: dose 10 mg/kg, route oral; conditions: in vivo
[35] = Tmax in beagle dog at 10 mg/kg, po; assay type: ADME, organism-based, Canis lupus familiaris; set-up: dose 10 mg/kg, route oral; conditions: in vivo
[36] = Cmax in Balb/c mouse at 20 mg/kg, po; assay type: ADME, organism-based; set-up: dose 20 mg/kg, route oral; conditions: in vivo
[37] = Initial plasma concentration in Sprague-Dawley rat at 2 mg/kg, iv; assay type: ADME, organism-based; set-up: dose 2 mg/kg, route intravenous
[38] = Cmax in Sprague-Dawley rat at 10 mg/kg, po; assay type: ADME, organism-based; set-up: dose 10 mg/kg, route oral; conditions: in vivo
[39] = Initial plasma concentration in beagle dog at 2 mg/kg, iv; assay type: ADME, organism-based, Canis lupus familiaris; set-up: dose 2 mg/kg, route intravenous
[40] = Cmax in beagle dog at 10 mg/kg, po; assay type: ADME, organism-based, Canis lupus familiaris; set-up: dose 10 mg/kg, route oral; conditions: in vivo

CN[C@@H]1CCN(c2cc(C(F)(F)F)nc(N)n2)C1
Ki (Histamine H4 receptor [1]): > 10000 nM

CN1CCN(C(=O)c2nc3cc(Cl)ccc3[nH]2)CC1
Ki (Histamine H4 receptor [1]): 20 nM

Nc1nc(C2CCCC2)cc(N2C[C@H]3CCCN[C@H]3C2)n1
Ki (Histamine H4 receptor [1]): 1.8 nM
EC50 (Histamine H4 receptor [2]): > 10000 nM
Kb (Histamine H4 receptor [3]): < 0.1 nM

CN1CCN(C(=O)c2nc3c([nH]2)CCCC3)CC1
Ki (Histamine H4 receptor [1]): 39 nM

CCc1cc(N2CC[C@@H](NC)C2)nc(N)n1
EC50 (Histamine H4 receptor [2]): > 10000 nM
Kb (Histamine H4 receptor [3]): 10 nM
Ki (Histamine H4 receptor [4]): 62 nM
Kb (Histamine H4 receptor [5]): 50.1 nM
Ki (Histamine H3 receptor): 670 nM
half-life [6]: > 2 h
half-life [7]: 1.05 h
INH [8]: > 10 µM
Papp A→B [9]: 54 ×10⁻⁶ cm/s
Papp B→A [10]: 14 ×10⁻⁶ cm/s
fraction unbound [11]: 0.26
half-life [12]: 5.3 h
AUC [13]: 11 µM·h
clearance [14]: 5 mL/min/kg
Vd [15]: 6.3 L/kg
bioavailability [16]: 50%
half-life [17]: 9.7 h
Cmax [18]: 1.5 µM
inhibition (Mus musculus): Active

Nc1nc(C2CCCC2)cc(N2CCC3(CCCN3)C2)n1 (configuration not stated)
Ki (Histamine H4 receptor [1]): 11.2 nM
EC50 (Histamine H4 receptor [2]): > 10000 nM
Kb (Histamine H4 receptor [3]): 2.51 nM

CN[C@@H]1CCN(c2cc(C34CC5CC(CC(C5)C3)C4)nc(N)n2)C1
Ki (Histamine H4 receptor [1]): 1.7 nM
EC50 (Histamine H4 receptor [2]): > 10000 nM
Kb (Histamine H4 receptor [3]): < 0.1 nM

Cc1cnc(OCCCCC2CCN(C)CC2)cc1-c1nc2c(C)c(F)ccc2[nH]1
Ki (Histamine H4 receptor [1]): 5 nM

CN[C@@H]1CCN(c2cc(Cc3ccccc3)nc(N)n2)C1
AUC [19]: 60 µM·h
AUC [20]: 11 µM·h
AUC [21]: 27.8 µM·h
AUC (Canis familiaris): 8.1 µM·h
AUC [22]: 45 µM·h
CL (Rattus norvegicus [23]): 5.5 mL/min/kg
Vdss (Rattus norvegicus [24]): 6.3 L/kg
Vd [25]: 15.1 L/kg
half-life [26]: 5.2 h
t1/2 (Rattus norvegicus [27]): 5.3 h
half-life [28]: 9.3 h
half-life [29]: 9.3 h
half-life [30]: 10 h
bioavailability [31]: 50%
bioavailability [32]: 112%
EC50 (Histamine H4 receptor [2]): > 10000 nM
Kb (Histamine H4 receptor [3]): 10 nM
Tmax [33]: 0.5 h
Tmax [34]: 5 h
Tmax [35]: 0.6 h
Cmax [36]: 8.5 µM
C0 [37]: 19 µM
Cmax [38]: 1.6 µM
C0 [39]: 2.5 µM
Cmax [40]: 4.2 µM

Nc1nc(C2CCCC2)cc(N2CC(N)C2)n1
Ki (Histamine H4 receptor [1]): 5.5 nM
EC50 (Histamine H4 receptor [2]): 1300 nM
Kb (Histamine H4 receptor [3]): 25.1 nM

CN1CCN(C(=O)c2cc3c([nH]2)CCCC3)CC1
Ki (Histamine H4 receptor [1]): 20 nM

CN[C@@H]1CCN(c2cc(C(C)C)nc(N)n2)C1
EC50 (Histamine H4 receptor [2]): > 10000 nM
Kb (Histamine H4 receptor [3]): 12.6 nM

CCc1cc(N2CC[C@@H](N)C2)nc(N)n1
EC50 (Histamine H4 receptor [2]): > 10000 nM
Kb (Histamine H4 receptor [3]): 12.6 nM

CN[C@@H]1CCN(c2cc(C3CCC3)nc(N)n2)C1
Ki (Histamine H4 receptor [1]): 2.4 nM
EC50 (Histamine H4 receptor [2]): > 10000 nM
Kb (Histamine H4 receptor [3]): 0.398 nM

CN[C@@H]1CCN(c2cc(C3CCCC3)nc(N)n2)C1
Ki (Histamine H4 receptor [1]): 1.1 nM
EC50 (Histamine H4 receptor [2]): > 10000 nM
Kb (Histamine H4 receptor [3]): 0.251 nM

Nc1nc(C2CCCC2)cc(N2C[C@H]3CNC[C@H]3C2)n1
Ki (Histamine H4 receptor [1]): 328 nM
